Experimental data: ChEMBL document CHEMBL4689842, “EUbOPEN Chemogenomics Library wave 1” (2021)

Test system: HEK-293T
Assay: Multiplex assay against HEK293T;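 as to Population Tubulin-Different-Phenotype (%): share of the cells with healthy nuclei that show this phenotype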
Assay type: toxicity, cell-based
Conditions: human
Summary of the method: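 Live cells carried four stains from seeding: Hoechst33342, BioTracker Green Microtubule Cytoskeleton Dye, MitoTracker Red and Annexin V Alexa Fluor 680. They were imaged on a CQ1 microscope at 37°C and 5% CO2 after compound addition. Using CellPathfinder machine-learning gating, cells were split into Hoechst high-intensity objects or normal cells, normal cells into healthy, pyknosed or fragmented nuclei, and pyknosed cells into mitotic or apoptotic; tubulin, mitochondrial-mass and membrane-permeability phenotypes are per cents of healthy-nucleus cells.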

[1] = 12 h, 1 µM, compound concentration 1 uM, replicate 1
[2] = 12 h, 1 µM, compound concentration 1 uM, replicate 2
[3] = 12 h, 10 µM, compound concentration 10 uM, replicate 1
[4] = 12 h, 10 µM, compound concentration 10 uM, replicate 2
[5] = 24 h, 1 µM, compound concentration 1 uM, replicate 1
[6] = 24 h, 1 µM, compound concentration 1 uM, replicate 2
[7] = 24 h, 10 µM, compound concentration 10 uM, replicate 1
[8] = 24 h, 10 µM, compound concentration 10 uM, replicate 2

C=CC(=O)Nc1cccc(Sc2nc(Nc3ccc(N4CCN(C)CC4)cc3)ncc2Cl)c1
Population Apoptotic (%) [1]: 33% | Population Fragmented Nuclei (%) [1]: 28% | Population Healthy Nuclei (%) [1]: 14% | Population Hoechst High Intensity Objects (%) [1]: 16% | Population Membrane Permeable-Phenotype (%) [1]: 22% | Population Mitochondria Different-Phenotype (%) [1]: 15% | Population Mitotic Cells (%) [1]: 66% | Population Normal (%) [1]: 83% | Population Pyknosed Nuclei (%) [1]: 57% | Population Tubulin-Different-Phenotype (%) [1]: 58% | Total Cell Count [1]: 748 | Population Apoptotic (%) [2]: 20% | Population Fragmented Nuclei (%) [2]: 4% | Population Healthy Nuclei (%) [2]: 64% | Population Hoechst High Intensity Objects (%) [2]: 10% | Population Membrane Permeable-Phenotype (%) [2]: 7% | Population Mitochondria Different-Phenotype (%) [2]: 44% | Population Mitotic Cells (%) [2]: 79% | Population Normal (%) [2]: 89% | Population Pyknosed Nuclei (%) [2]: 30% | Population Tubulin-Different-Phenotype (%) [2]: 98% | Total Cell Count [2]: 1010 | Population Apoptotic (%) [3]: 21% | Population Fragmented Nuclei (%) [3]: 26% | Population Healthy Nuclei (%) [3]: 38% | Population Hoechst High Intensity Objects (%) [3]: 21% | Population Membrane Permeable-Phenotype (%) [3]: 10% | Population Mitochondria Different-Phenotype (%) [3]: 13% | Population Mitotic Cells (%) [3]: 78% | Population Normal (%) [3]: 78% | Population Pyknosed Nuclei (%) [3]: 35% | Population Tubulin-Different-Phenotype (%) [3]: 14% | Total Cell Count [3]: 476 | Population Apoptotic (%) [4]: 6% | Population Fragmented Nuclei (%) [4]: 7% | Population Healthy Nuclei (%) [4]: 84% | Population Hoechst High Intensity Objects (%) [4]: 3% | Population Membrane Permeable-Phenotype (%) [4]: 5% | Population Mitochondria Different-Phenotype (%) [4]: 16% | Population Mitotic Cells (%) [4]: 93% | Population Normal (%) [4]: 96% | Population Pyknosed Nuclei (%) [4]: 7% | Population Tubulin-Different-Phenotype (%) [4]: 25% | Total Cell Count [4]: 1448 | Population Apoptotic (%) [5]: 55% | Population Fragmented Nuclei (%) [5]: 34% | Population Healthy Nuclei (%) [5]: 26% | Population Hoechst High Intensity Objects (%) [5]: 14% | Population Membrane Permeable-Phenotype (%) [5]: 18% | Population Mitochondria Different-Phenotype (%) [5]: 12% | Population Mitotic Cells (%) [5]: 44% | Population Normal (%) [5]: 85% | Population Pyknosed Nuclei (%) [5]: 39% | Population Tubulin-Different-Phenotype (%) [5]: 52% | Total Cell Count [5]: 683 | Population Apoptotic (%) [6]: 28% | Population Fragmented Nuclei (%) [6]: 6% | Population Healthy Nuclei (%) [6]: 63% | Population Hoechst High Intensity Objects (%) [6]: 10% | Population Membrane Permeable-Phenotype (%) [6]: 6% | Population Mitochondria Different-Phenotype (%) [6]: 63% | Population Mitotic Cells (%) [6]: 71% | Population Normal (%) [6]: 89% | Population Pyknosed Nuclei (%) [6]: 29% | Population Tubulin-Different-Phenotype (%) [6]: 97% | Total Cell Count [6]: 914 | Population Apoptotic (%) [7]: 26% | Population Fragmented Nuclei (%) [7]: 18% | Population Healthy Nuclei (%) [7]: 64% | Population Hoechst High Intensity Objects (%) [7]: 12% | Population Membrane Permeable-Phenotype (%) [7]: 10% | Population Mitochondria Different-Phenotype (%) [7]: 12% | Population Mitotic Cells (%) [7]: 73% | Population Normal (%) [7]: 87% | Population Pyknosed Nuclei (%) [7]: 17% | Population Tubulin-Different-Phenotype (%) [7]: 30% | Total Cell Count [7]: 470 | Population Apoptotic (%) [8]: 4% | Population Fragmented Nuclei (%) [8]: 20% | Population Healthy Nuclei (%) [8]: 76% | Population Hoechst High Intensity Objects (%) [8]: 4% | Population Membrane Permeable-Phenotype (%) [8]: 7% | Population Mitochondria Different-Phenotype (%) [8]: 2% | Population Mitotic Cells (%) [8]: 95% | Population Normal (%) [8]: 95% | Population Pyknosed Nuclei (%) [8]: 3% | Population Tubulin-Different-Phenotype (%) [8]: 19% | Total Cell Count [8]: 2375
